{"source": "ChEMBL document CHEMBL1123355", "about": "“Activity of N-methyl-alpha- and -beta-funaltrexamine at opioid receptors” (1986)", "species_on_record": "Cavia porcellus", "experiment": "Beta-Funaltrexamine antagonism of morphine agonism in the presence of compound was determined in Guinea pig ileum at concentration of 20 nM", "assay_type": "functional", "method_in_brief": "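Guinea pig ileum protection assay. The protector was added to the tissue 10 min before 20 nM β-FNA, which was applied for 30 min. The tissue was then washed 30 times with intermittent chasing by 500 nM naloxone. The result is the morphine IC50 in treated tissue divided by the morphine IC50 in control tissue of the same preparation, given with SE and n.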", "data": [{"smiles": "O=C1CC[C@@]2(O)[C@H]3Cc4ccc(O)c5c4[C@@]2(CCN3CC2CC2)[C@H]1O5", "note": "[NALTREXONE]", "values": [{"measurement": "IC50 ratio", "result": 2.1}]}]}
